Source: PubChem
The list is not random: actives were taken first. Their share in the collection is about 3.5%.
MrgX1 PAM – allosterically activates human MrgX1 receptor signaling. Q96LB2. MrgX1-HEK293, Fluo-4 calcium flux, FDSS; stronger effect = higher value. B-score at 10 µM. actives 0.63% (n = 310,000). AID 588675;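 active = plate-corrected calcium response at least 3 library SD above typical, normal starting fluorescence, not activating the receptor alone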;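 note: compound read alongside a low EC10 to EC30 dose of BAM8-22 agonist; peak minus trough fluorescence over baseline measured at the second addition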
Target sequence (Q96LB2 whole entry, looked up): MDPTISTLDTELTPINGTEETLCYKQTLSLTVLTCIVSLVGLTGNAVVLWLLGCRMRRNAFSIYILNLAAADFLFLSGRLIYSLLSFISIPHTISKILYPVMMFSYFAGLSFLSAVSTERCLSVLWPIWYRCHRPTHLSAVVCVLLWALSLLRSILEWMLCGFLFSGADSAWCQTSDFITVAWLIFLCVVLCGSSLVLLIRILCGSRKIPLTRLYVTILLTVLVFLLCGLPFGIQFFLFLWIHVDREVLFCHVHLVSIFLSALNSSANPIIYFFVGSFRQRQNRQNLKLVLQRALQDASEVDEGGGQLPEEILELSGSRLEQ
MrgX1 antagonist – human MrgX1 receptor antagonism, primary screen | Q96LB2 | MRGX1-HEK293 calcium flux, Fluo-4, BAM8-22 antagonism; stronger effect = lower value | B-score at 10 µM | actives 1.3% (n = 310,000);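 active = calcium-response B-score plate-corrected more than 3 library SD below zero, starting fluorescence within 5 deviations, no agonist response on first addition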;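 note: peak minus trough fluorescence over baseline after final BAM8-22 challenge near maximal dose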
RGS4 inh – inhibitors of human RGS4; HEK293 M3R/RGS4 inducible, Fluo-4 calcium flux; stronger effect = higher value; triggered by carbachol at its EC20; B-score at 10 µM; P49798; AID 463165; actives 0.45% (n = 310,000);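 active = B-score, a plate-corrected calcium signal, over three deviations above library mean, with baseline fluorescence within five deviations of library mean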;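 note: RGS4 expression induced by doxycycline in cells with stable M3 receptor; B-score is computed from the integrated fluorescence ratio over baseline after carbachol; higher B-score means a larger calcium signal and so more RGS4 inhibition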
Target sequence (P49798 whole entry, looked up): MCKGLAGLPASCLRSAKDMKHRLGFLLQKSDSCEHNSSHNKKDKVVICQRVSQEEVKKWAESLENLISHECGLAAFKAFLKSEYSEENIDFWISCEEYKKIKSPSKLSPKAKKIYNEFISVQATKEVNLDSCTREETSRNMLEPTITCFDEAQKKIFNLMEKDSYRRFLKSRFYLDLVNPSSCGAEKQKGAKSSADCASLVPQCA
RGS4 act – potentiators or activators of RGS4 | actives 0.92% (n = 310,000) | B-score at 10 µM | AID 463111 | HEK293 M3R/inducible RGS4, carbachol calcium flux Fluo4; stronger effect = lower value;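 active = B-score of the integrated calcium signal more than 4 SD below the library mean, with starting fluorescence not abnormally high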;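 note: negative B-score means reduced calcium response which marks RGS4 activation or potentiation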
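Also added: carbachol at ECmax as muscarinic agonist stimulus; Assay system: HEK293 cells with stable M3R and inducible RGS4; Timing: overnight RGS4 induction, 30 min dye load 37 °C, 20 min compound RT; Measured by: Fluo4-AM (2 µM) calcium-flux fluorescence, kinetic read.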
MrgX1 agonist – human MrgX1 receptor agonism, primary screen. MrgX1-HEK293 cells, Fluo-4 calcium fluorescence, agonist mode; stronger effect = higher value. Q96LB2. actives 0.44% (n = 310,000). AID 588627. B-score at 10 µM;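 active = calcium response B-score plate-corrected fluorescence ratio at least 3 library SD, with starting fluorescence B-score inside 5 SD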
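Material: MrgX1-expressing HEK293 cells; input: 15,000 cells per well; doses: test compound given as first of three sequential additions; schedule: overnight plating before 1 h dye loading; technique: Fluo-4 NW calcium-flux fluorescence, kinetic read; evaluation: baseline-normalised fluorescence change ratio, B-scored; control set: plate-wise positive and negative controls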
MrgX1 PAM conf – reconfirmed allosteric activator of human MrgX1 receptor; shares compounds with MrgX1 PAM; MrgX1-HEK293, Fluo-4 calcium fluorescence, FDSS; activation (ratio percentage), % at 10 µM; actives 13% (n = 1,200);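 active = ratio at least 3 SD above the weak peptide control, stable starting fluorescence, no direct agonism earlier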;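 note: compound followed by low BAM8-22 agonist challenge near EC20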
HEK293 Ca flux – MrgX1 antagonist counter-screen hit in parental HEK293 cells; actives 2% (n = 4,000); fluorescence ratio F(max-min)/F0 at 10 µM; Fluo-4 calcium fluorescence, FDSS; shares compounds with MrgX1 antagonist;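 active = duplicate-averaged calcium fluorescence ratio at least three times the standard deviation of buffer wells, a nonspecific response in parental cells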
HEK293 Ca counter – counter-screen for MrgX1 allosteric activators: effect in parental HEK293 cells | shares compounds with MrgX1 antagonist | actives 0.4% (n = 4,000) | fluorescence ratio F(max-min)/F0 at 10 µM | parental HEK293 calcium flux, Fluo-4 fluorescence ratio; stronger effect = higher value;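 active = calcium fluorescence ratio, averaged over duplicates, at least 3 SD of the buffer-well ratio, meaning a nonspecific response in receptor-free cells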;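 note: untransfected parental HEK293 lacking MrgX1 used as counterscreen for MrgX1 allosteric activators; fluorescence change taken during the second addition on a kinetic imager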
HEK293 Ca cntr2 – activity in parental HEK293 cells lacking MrgX1 receptor. shares compounds with MrgX1 antagonist. Fluo-4 calcium fluorescence (FDSS); stronger effect = higher value. fluorescence ratio F(max-min)/F0 at 10 µM. actives 8.7% (n = 4,000). AID 624115;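 active = calcium fluorescence ratio at least three times the spread of buffer wells, meaning a non-specific response in parental cells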
Of the large screens only hits and unclear results are named; the others gave an inactive call (follow-up assays come after a bar, where shown).

c1ccc(Cn2nnc3c(NCC4CCCO4)ncnc32)cc1 (stereo not drawn)	none
O=S(=O)(Nc1nc2ccccc2s1)c1ccc(Br)s1	MrgX1 PAM 7.19 | MrgX1 PAM conf inactive | HEK293 Ca flux inactive | HEK293 Ca counter inactive | HEK293 Ca cntr2 inactive
Cc1nnnn1-c1cccc(C(=O)O)c1	none
CCOC(=O)C1CCN(C(=O)CNC(=O)Cn2c(C)cc3ccccc3c2=O)CC1	none
O=C(CNc1cccc(S(=O)(=O)N2CCOCC2)c1)Nc1cccc(Br)c1	none
Cc1nnc(SCC(=O)NCC2CCCO2)n1-c1ccccc1 (stereo not drawn)	none
Cc1cccc(OCC(=O)Nc2cc(S(=O)(=O)N3CCCCC3)ccc2N2CCN(C)CC2)c1	MrgX1 PAM 16 | MrgX1 PAM conf inactive | HEK293 Ca flux inactive | HEK293 Ca counter inactive | HEK293 Ca cntr2 inactive
O=C(O)c1cccc(NC(=O)c2cccc(S(=O)(=O)N3CCc4ccccc43)c2)c1	none
Cc1nnc(SCCn2c(Br)nc3c2c(=O)n(C)c(=O)n3C)s1	none
COc1cc(OC)c(C2SCCCS2)cc1OC	MrgX1 PAM 12.8 | MrgX1 PAM conf 6.3% | HEK293 Ca flux inactive | HEK293 Ca counter inactive | HEK293 Ca cntr2 inactive
C=CCSc1nnc(-c2ccccc2N=Cc2c(C)[nH]n(-c3ccccc3)c2=O)c(=O)[nH]1	MrgX1 PAM 8.7 | MrgX1 PAM conf inactive | HEK293 Ca flux inactive | HEK293 Ca counter inactive | HEK293 Ca cntr2 inactive
Nc1c(C(=O)N2CCOCC2)sc2nc(N3CCOCC3)c3c(c12)CCCC3	none
O=C(NCC1CCCO1)C1CCC(=O)N1Cc1ccc(F)cc1 (stereo not drawn)	none
COc1cc(OC)c(C(=O)NCCCn2ccnc2)cc1OC	MrgX1 PAM 6.5 | MrgX1 PAM conf inactive | HEK293 Ca flux inactive | HEK293 Ca counter inactive | HEK293 Ca cntr2 inactive
COc1ccc(CC(=O)OCC(=O)N(CC(C)C)c2c(N)n(Cc3ccccc3)c(=O)[nH]c2=O)cc1	none
CN(C)S(=O)(=O)c1cccc(C(=O)NCCCn2ccnc2)c1	none
Cc1nnc(SCC(=O)Nc2cccc(S(=O)(=O)NC3=NCCCCC3)c2)n1Cc1ccccc1	none
O=C(NCCNc1ccc([N+](=O)[O-])cc1)c1cccs1	none
CCN1CC2=C(OC(N)=C(C#N)C2c2ccccc2)/C(=C\c2ccccc2)C1 (stereo not drawn)	MrgX1 PAM 22 | MrgX1 PAM conf inactive | HEK293 Ca flux inactive | HEK293 Ca counter inactive | HEK293 Ca cntr2 inactive
OC[C@H]1O[C@@H](n2cnc3c(Nc4ccccc4)ncnc32)[C@H](O)[C@@H]1O	MrgX1 PAM 7.1 | MrgX1 PAM conf inactive | HEK293 Ca flux inactive | HEK293 Ca counter inactive | HEK293 Ca cntr2 inactive
Cn1c(N2CCN(C(c3ccccc3)c3ccccc3)CC2)nc2ccccc21	MrgX1 PAM 7.51, RGS4 act -7.09 | MrgX1 PAM conf inactive | HEK293 Ca flux inactive | HEK293 Ca counter inactive | HEK293 Ca cntr2 inactive
Clc1ccc(N=c2ssnc2Cl)cc1	none
CCN(CC)S(=O)(=O)c1cccc(C(=O)N/N=C/c2c(C)nn(-c3ccccc3)c2Cl)c1	none
Cc1ccc(CN2CCSc3ccc(C(=O)NC4CCCC4)cc32)cc1	MrgX1 PAM 9.37 | MrgX1 PAM conf inactive | HEK293 Ca flux inactive | HEK293 Ca counter inactive | HEK293 Ca cntr2 inactive
O=C(COc1ccc(Cl)cc1Cl)N/N=C/c1cccnc1	none
CC1Cc2ccccc2N1C(=O)CN1CCCCC1 (stereo not drawn)	none
Cc1cccc(-c2csc(N)c2C(=O)OC(C)C)c1	MrgX1 PAM 8.14 | MrgX1 PAM conf inactive | HEK293 Ca flux inactive | HEK293 Ca counter inactive | HEK293 Ca cntr2 inactive
CCNc1ccc(Br)cc(C(=O)/C=C/c2ccc(Cl)cc2)c1=O	none
Cc1ccc(NC(=O)C(=O)NCCOc2ccc(Cl)cc2)c(C)c1	MrgX1 PAM 9.6 | MrgX1 PAM conf inactive | HEK293 Ca flux inactive | HEK293 Ca counter inactive | HEK293 Ca cntr2 inactive
COc1ccc(N2CCN(C(=O)CN(c3cccc(Br)c3)S(C)(=O)=O)CC2)cc1	MrgX1 PAM 18 | MrgX1 PAM conf 16% | HEK293 Ca flux inactive | HEK293 Ca counter inactive | HEK293 Ca cntr2 inactive
Cc1ccc2c(c1)C(=O)C(=O)N2CC(=O)Nc1ccccc1NC(=O)c1ccccn1	MrgX1 PAM 15 | MrgX1 PAM conf inactive | HEK293 Ca flux inactive | HEK293 Ca counter inactive | HEK293 Ca cntr2 inactive
COc1ccc(C2CC(c3ccc(C)o3)=NN2C(C)=O)cc1 (stereo not drawn)	none
O=C(O)C1CC1C(=O)Nc1nc2c(Cl)cccc2s1 (stereo not drawn)	none
N#Cc1c2ccc(OCC(=O)NCc3ccco3)cc2n2ccccc12	none
COc1ccc(/C=C2/C(=N)N3C(=NC2=O)Sc2cc(S(C)(=O)=O)ccc23)cc1OC	MrgX1 PAM 37 | MrgX1 PAM conf 17% | HEK293 Ca flux inactive | HEK293 Ca counter inactive | HEK293 Ca cntr2 inactive
CCN(CC)C(=O)Oc1ccnc2cc(Cl)ccc12	MrgX1 PAM 7.44 | MrgX1 PAM conf inactive | HEK293 Ca flux inactive | HEK293 Ca counter inactive | HEK293 Ca cntr2 inactive
CCOC(=O)c1cc(-c2ccc(OC)cc2)nn1-c1ccc(C(=O)O)cc1	MrgX1 PAM 6.5 | MrgX1 PAM conf inactive | HEK293 Ca flux inactive | HEK293 Ca counter inactive | HEK293 Ca cntr2 inactive
CCOC(=O)c1c(C)nc2c(c1-c1ccccc1)C(=O)c1ccccc1-2	MrgX1 PAM 9.3 | MrgX1 PAM conf inactive | HEK293 Ca flux inactive | HEK293 Ca counter inactive | HEK293 Ca cntr2 inactive
CC(C)CNc1ncnc2c1cnn2Cc1ccccc1Cl	MrgX1 PAM 10 | MrgX1 PAM conf inactive | HEK293 Ca flux inactive | HEK293 Ca counter inactive | HEK293 Ca cntr2 inactive
CC(=O)Nc1ccc(/C=N\NC(=O)CNS(=O)(=O)c2ccc([N+](=O)[O-])cc2)cc1	none
Nc1nc(-c2cccnc2)nc2sc3c(c12)CCCC3	none
